Apaf-1 inh – inhibitors of human Apaf-1 apoptosome, primary screen, biochemical, DEVD-Rh110 fluorescence, uHTS; Apoptotic protease-activating factor 1 (Homo sapiens), O14727; reconstituted apoptosome caspase-3 activity; inhibition, % at 20 µM; 330,000 tested, 0.71% active; AID 489030, 2010; active means inhibition of at least 40% at 20 µM;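 further: plate controls were DMSO wells for no effect and DEVD-CHO caspase inhibitor wells for full effect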
Target sequence (O14727 whole entry, looked up): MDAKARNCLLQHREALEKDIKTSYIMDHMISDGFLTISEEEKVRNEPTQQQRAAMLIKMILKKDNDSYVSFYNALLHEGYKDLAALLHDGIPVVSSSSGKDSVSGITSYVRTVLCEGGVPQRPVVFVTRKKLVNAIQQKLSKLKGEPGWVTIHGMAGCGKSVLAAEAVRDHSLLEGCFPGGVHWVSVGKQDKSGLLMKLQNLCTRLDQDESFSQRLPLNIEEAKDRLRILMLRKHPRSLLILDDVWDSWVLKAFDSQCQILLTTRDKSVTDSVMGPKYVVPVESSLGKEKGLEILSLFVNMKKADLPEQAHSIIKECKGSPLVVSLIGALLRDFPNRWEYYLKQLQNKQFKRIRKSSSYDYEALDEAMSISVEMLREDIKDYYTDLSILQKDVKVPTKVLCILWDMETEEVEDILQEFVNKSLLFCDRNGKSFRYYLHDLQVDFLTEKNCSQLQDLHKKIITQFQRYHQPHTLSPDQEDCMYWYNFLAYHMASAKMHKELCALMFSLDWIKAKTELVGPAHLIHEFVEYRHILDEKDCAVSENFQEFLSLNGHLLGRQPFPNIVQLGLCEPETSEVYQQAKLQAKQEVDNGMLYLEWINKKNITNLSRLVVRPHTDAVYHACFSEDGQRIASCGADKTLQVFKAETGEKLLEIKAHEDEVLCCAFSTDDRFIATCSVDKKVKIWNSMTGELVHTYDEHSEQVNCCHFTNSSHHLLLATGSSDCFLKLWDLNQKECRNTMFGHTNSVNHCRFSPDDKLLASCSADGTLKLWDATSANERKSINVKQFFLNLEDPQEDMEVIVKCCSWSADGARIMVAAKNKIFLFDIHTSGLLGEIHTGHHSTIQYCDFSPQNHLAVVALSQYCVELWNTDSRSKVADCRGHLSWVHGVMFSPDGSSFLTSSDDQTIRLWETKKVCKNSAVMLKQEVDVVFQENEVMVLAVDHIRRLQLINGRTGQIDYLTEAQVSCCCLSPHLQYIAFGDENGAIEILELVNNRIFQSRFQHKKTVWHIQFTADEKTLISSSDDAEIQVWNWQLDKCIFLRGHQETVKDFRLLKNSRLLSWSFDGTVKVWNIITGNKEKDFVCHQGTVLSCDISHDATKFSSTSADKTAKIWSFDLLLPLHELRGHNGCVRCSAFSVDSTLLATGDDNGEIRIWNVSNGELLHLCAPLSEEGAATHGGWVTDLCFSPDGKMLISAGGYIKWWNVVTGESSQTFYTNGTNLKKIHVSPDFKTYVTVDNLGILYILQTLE
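Material: reconstituted apoptosome with Apaf-1, cytochrome c, caspase-9, procaspase-3, dATP; medium: pH 7.5 Hepes buffer with CHAPS, BSA, DTT; also added: cytochrome c and DEVD-Rh110 substrate; timing: 30 min plus 50 min, RT; signal: Rh110 fluorescence intensity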
PRMT1 FP inh – PRMT1 methyltransferase inhibitors, primary screen, biochemical, fluorescence polarization. recombinant PRMT1, activity-based probe fluorescence polarization. 370,000 tested, 1.3% active. inhibition, % at 2.79 µM. Protein arginine N-methyltransferase 1 (Homo sapiens), Q99873. AID 652257, 2013;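 active means inhibition above about 21% made by adding two undisclosed values, limit read from the data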
PAD4 FP inh – human PAD4 inhibitors, primary screen, biochemical, fluorescence polarization, 1536-well format. Protein-arginine deiminase type-4 (Homo sapiens), Q9UM07. recombinant PAD4, RCA probe fluorescence polarization. inhibition, % at 6.36 µM. 330,000 tested, 0.41% active;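 active means percent inhibition above a cutoff equal to the mean of all tested compounds plus 3 SD, cut at about 15% in these data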;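 further: 0% = PAD4 with RCA probe and DMSO and 100% = probe without PAD4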
TDP2 absorb – human TDP2 enzyme inhibitors, primary screen, biochemical, epi absorbance, recombinant enzyme; 370,000 tested, 0.34% active; T5PNP hydrolysis, p-nitrophenol absorbance 415 nm; inhibition, % at 12.8 µM;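 active means inhibition above the mean of all tested compounds plus 3 SD, set per campaign, cut at about 25% in these data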;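 further: 0% = DMSO with enzyme and 100% = buffer with substrate but no TDP2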
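Read-out basis: percent inhibition. System: recombinant human TDP2. Buffer or medium: Mg2+-containing Tris-HCl buffer, pH 7.5. Repeats: single replicate. Timing: reaction 2 h, 37 °C. Benchmarks: high control without enzyme, low control DMSO plus TDP2. Probe or stimulus: 5 mM T5PNP. Doses: 12.8 µM only. Measured by: epi absorbance of p-nitrophenol freed from T5PNP by hydrolysis.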
GSTO1 inh – inhibitors of recombinant GSTO1, primary screen, counter-screen for RBBP9 inhibitor project, biochemical, fluorescence polarization; activity-based probe fluorescence polarization; inhibition, % at 5.96 µM; 300,000 tested, 1.1% active;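 active means inhibition above the campaign mean inhibition plus 3 SD, cut at about 35% in these data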;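 further: 0% = GSTO1-1 with DMSO and 100% = wells lacking GSTO1-1 enzyme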
Apaf-1 inh conf – Apaf-1 inhibitors, single-dose retest, confirmation, biochemical, fluorescence, DEVD-Rh110, 20 µM; shares compounds with Apaf-1 inh; reconstituted apoptosome, caspase-3 DEVD-Rh110 fluorescence; inhibition, % at 20 µM; 1,800 tested, 25% active;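 active means mean inhibition of at least 40% at 20 µM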;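 further: plate controls were DMSO wells for no effect and DEVD-CHO caspase inhibitor control wells for full effect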
Rh110 quench – Rh110 fluorescence interference by putative Apaf-1 inhibitors, confirmation, artefact control for Apaf-1 inhibitor project, biochemical, 20 µM; shares compounds with Apaf-1 inh; quenched caspase reaction; activation (fluorescence interference), % at 20 µM; 1,800 tested, under 10 active; AID 504615, 2011;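 active means signal rise of 40% or more at 20 µM, treated as a fluorescence artifact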
Apaf1 inh interf – fluorescence interference of Apaf-1 inhibitor hits, dose response, artefact control for Apaf-1 inhibitor project | fluorescence interference counterscreen, Apaf-1 assay format | shares compounds with Apaf-1 inh | AID 588538, 2011 | 460 tested, under 10 active | IC50, µM; call rule not given here
An asterisk follows results filed as active; ! = a repeat was not active. A selection: hits, their analogues and other compounds. The true share with any hit is near 2.6%.

Results for O=C(COC(=O)Cc1cccs1)NCC(=O)Nc1ccc(F)cc1 ?
Apaf-1 inh: 5; PRMT1 FP inh: 1; PAD4 FP inh: 5; TDP2 absorb: 5

How did CCc1noc(C)c1C(=O)N1CCN(S(=O)(=O)c2c(C)cc(C)cc2C)CC1 do in these assays?
Apaf-1 inh: 57*; PRMT1 FP inh: -3; PAD4 FP inh: -4; TDP2 absorb: -10; Apaf-1 inh conf: 39; Rh110 quench: 5

What do the screens show for `Cc1ccc(S(=O)(=O)N2CCN(C(=O)CCOc3cc(C)ccc3C)CC2)cc1`?
Apaf-1 inh: 40*; PRMT1 FP inh: -4; PAD4 FP inh: -7; TDP2 absorb: 8; Apaf-1 inh conf: 24; Rh110 quench: 6

Results for COc1ccc(CN2CCC(CNC(=O)NCc3ccccc3)CC2)cc1 ?
PRMT1 FP inh: 7; TDP2 absorb: 8

Results for O=C(O)c1ccc(NS(=O)(=O)c2ccc3c(c2)C(=O)c2ccccc2C3=O)cc1 ?
Apaf-1 inh: 2; PRMT1 FP inh: 0; PAD4 FP inh: -8; TDP2 absorb: 11; GSTO1 inh: 17

Results for COc1ccc(CNC[C@@H](CCCCN(C)Cc2ccc(OC)cc2)N2C[C@H](c3ccccc3)N(CCc3ccc(Cl)c(Cl)c3)C(=O)C2=O)cc1 ?
Apaf-1 inh: 49*; PAD4 FP inh: -5; GSTO1 inh: -2; Apaf-1 inh conf: 51*; Rh110 quench: 7; Apaf1 inh interf: >100

Results for Cc1ccc(-c2onc3ccc(Cl)cc23)cc1 ?
Apaf-1 inh: 7; PRMT1 FP inh: -1; PAD4 FP inh: -3; TDP2 absorb: 10; GSTO1 inh: 1

How did O=c1cc(-c2ccccc2)oc2cc(O)ccc12 do in these assays?
PRMT1 FP inh: -5; TDP2 absorb: -14

How did C#CCOCCOCCOCCNc1nc(N2CCN(C(=O)CCCCCCCCCCNC(=O)[C@@H](CCSC)n3cc(CCO)nn3)CC2)nc(N2CCN(C(=O)CCCCCCCCCCNC(=O)[C@H](CO)n3cc(CCCCCN)nn3)CC2)n1 do in these assays?
Apaf-1 inh: 71*; PAD4 FP inh: -6; GSTO1 inh: -4; Apaf-1 inh conf: 40*; Rh110 quench: 2; Apaf1 inh interf: >100

What do the screens show for `Cc1c(N2C(=O)/C(=C/c3ccccc3)SC2=S)c(=O)n(-c2ccccc2)n1C`?
Apaf-1 inh: 6; PRMT1 FP inh: 9; PAD4 FP inh: 5; TDP2 absorb: -6; GSTO1 inh: -5

How did O=C(NC1CC2CCCC(C1)N2S(=O)(=O)c1ccccc1)c1ccco1 (centres undefined) do in these assays?
Apaf-1 inh: 42*; PRMT1 FP inh: 3; PAD4 FP inh: 3; TDP2 absorb: -3; GSTO1 inh: -1; Apaf-1 inh conf: 2; Rh110 quench: 5

What do the screens show for `O=C(O)COc1ccc(S(=O)(=O)c2ccc(OCC(=O)O)cc2)cc1`?
Apaf-1 inh: -3; PRMT1 FP inh: 0; PAD4 FP inh: 3; TDP2 absorb: 2; GSTO1 inh: 5

What do the screens show for `C[C@@H](CSc1ccc(Br)cc1)CN1CC[C@H](NC(=O)OCc2ccccc2)CCC1=O`?
Apaf-1 inh: 40*; PRMT1 FP inh: -1; PAD4 FP inh: -7; TDP2 absorb: 0; Apaf-1 inh conf: 16; Rh110 quench: 0

What do the screens show for `N/C(=N\C(=O)OCc1ccccc1)N(Cc1ccccc1)C(C#CC1=CCCCC1)Cc1ccccc1` (centres undefined)?
PRMT1 FP inh: 4; TDP2 absorb: -10

Results for C[C@H]1[C@@H](NC(=O)c2ccc(Cl)c(C(F)(F)F)c2)CC[C@@]23CCCN2C(=O)CCC[C@@H]13 ?
PRMT1 FP inh: -1; TDP2 absorb: -3

What do the screens show for `CCN(CC)CCN(C(=O)c1ccc(C(=O)c2ccccc2)cc1)c1nc2ccc(OC)cc2s1`?
Apaf-1 inh: 44*; PRMT1 FP inh: 4; PAD4 FP inh: 1; TDP2 absorb: 9; GSTO1 inh: 6; Apaf-1 inh conf: 15; Rh110 quench: -5

What do the screens show for `CN(C)S(=O)(=O)c1cccc(C(=O)N2CCc3ccccc32)c1`?
Apaf-1 inh: -6; PRMT1 FP inh: -2; PAD4 FP inh: -2; TDP2 absorb: -9; GSTO1 inh: 5

What do the screens show for `O=C(C[C@H]1C[C@H](C(=O)N2CCOCC2)[C@@]2(CCC3CCCC3)c3[nH]c4ccc(Cl)cc4c3CCN2C1=O)NCCCn1ccnc1`?
Apaf-1 inh: 58*; PRMT1 FP inh: 1; PAD4 FP inh: -4; TDP2 absorb: 2; Apaf-1 inh conf: 24; Rh110 quench: 17

How did Cc1[nH]n(-c2ccccc2)c(=O)c1N=Nc1nccs1 do in these assays?
Apaf-1 inh: 73*; PRMT1 FP inh: -2; PAD4 FP inh: -1; TDP2 absorb: -6; GSTO1 inh: 15; Apaf-1 inh conf: 35; Rh110 quench: 19

What do the screens show for `O=C(NCCCc1ccccc1)[C@H](Cc1c[nH]c2ccccc12)NC1(C(=O)NCCc2c[nH]c3ccccc23)CCOCC1`?
PRMT1 FP inh: -2; TDP2 absorb: 0

What do the screens show for `COc1ccc(CN2CN3Cc4ccccc4C3CS2(=O)=O)cc1` (centres undefined)?
PRMT1 FP inh: 3; TDP2 absorb: 11

Results for N#Cc1c(N)n(CCNC(=O)c2cccs2)c2nc3ccccc3nc12 ?
Apaf-1 inh: 90*; PRMT1 FP inh: -4; PAD4 FP inh: -3; TDP2 absorb: -10; GSTO1 inh: 9; Apaf-1 inh conf: 17; Rh110 quench: 5

What do the screens show for `CCCCN(C(=O)CCC(=O)OCC(=O)NCc1ccccc1)c1c(N)n(CCC)c(=O)[nH]c1=O`?
Apaf-1 inh: 10; PRMT1 FP inh: -1; PAD4 FP inh: -3; TDP2 absorb: -1

Results for CN(CC(=O)NCc1ccccc1)CC(=O)Nc1ccc(Cl)c(C(F)(F)F)c1 ?
Apaf-1 inh: 53*; PRMT1 FP inh: 0; PAD4 FP inh: 0; TDP2 absorb: -3; Apaf-1 inh conf: 37; Rh110 quench: 9

High-throughput results as filed in PubChem.
